Results published in ChEMBL document CHEMBL4825662 (J Med Chem, 2021).
≈ marks a conversion by molar mass, not a printed value.

Tests used:
[1] = Half life in human liver microsomes preincubated followed by NADPH addition and measured up to 45 mins by LC-MS/MS analysis; type: ADME, Microsome
[2] = Intrinsic clearance in human liver microsomes preincubated followed by NADPH addition and measured up to 45 mins by LC-MS/MS analysis; type: ADME, Microsome
[3] = Drug metabolism in human liver microsomes assessed as metabolite M1 formation at 10 uM incubated for 60 mins by HPLC method; type: ADME, Microsome; conditions: 1 h
Method in brief: (§1)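 Compound at 10 μM was incubated with rat or human liver microsomes. Sites of metabolism were proposed from mass spectral fragmentation patterns.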

[4] = Protein binding in human plasma assessed as unbound fraction at 5 uM by LC-MS/MS analysis based equilibrium dialysis method; type: ADME, cell-free
[5] = Volume of distribution at steady state in Sprague-Dawley rat at 1 mg/kg, iv administered […] measured after 0.02 to 24 hrs by tandem liquid chromatography/mass spectrometry; type: ADME, organism-based; conditions: in vivo, time 0.02-24 hrs, read-out: Vdss
Method in brief: (§2)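 Male Sprague–Dawley rats (200–250 g), 3 per route. IV bolus at 1 mg/kg, 1 mg/mL in 40:60 dimethylacetamide/saline; oral gavage at 5 or 10 mg/kg, 5 mg/mL in 1% methyl cellulose, 0.1% Tween 80 in water. Serial blood at 0.02–24 h (ten points) into heparin, spun at 4 °C, plasma frozen; acetonitrile protein precipitation, ESI LC-MS/MS with matrix curve and internal standards.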

[6] = Half life in Sprague-Dawley rat liver microsomes preincubated followed by NADPH addition and measured up to 45 mins by LC-MS/MS analysis; type: ADME, Microsome
[7] = Cmax in CD1 mouse at 5 mg/kg, po measured after 0.03 to 24 hrs by UHPLC-TOF method; type: ADME, organism-based; design: route oral, time upper 24 hrs, time lower 0.03 hrs, dose 5 mg/kg; conditions: in vivo
Human orthopneumovirus [8] = assay: Antiviral activity against Respiratory syncytial virus A2 infected in African green monkey Vero cells by Plaque reduction assay; type: functional, organism-based
[9] = Oral bioavailability in Sprague-Dawley rat at 10 mg/kg administered via gavage measured after 0.02 to 24 hrs by tandem liquid chromatography/mass spectrometry; type: ADME, organism-based; conditions: in vivo, time 0.02-24 hrs; method in brief: as §2
[10] = Kinetic solubility of compound in PBS at 200 uM at pH 7.4 by LC-MS/LC-UV analysis; type: physicochemical; conditions: read-out: Kinetic_solubility
Method in brief: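 Compound added from DMSO into PBS pH 7.4; precipitation measured across a range of concentrations.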

[11] = Volume of distribution at steady state in CD1 mouse at 1 mg/kg, iv measured after 0.083 to 24 hrs by UHPLC-TOF method; type: ADME, organism-based; conditions: in vivo, time 0.083-24 hrs, read-out: Vdss
Method in brief: (§3)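 Male CD-1 mice, acclimatized and individually housed, dosed IV and PO as amorphous-solid suspension. Terminal cardiac-puncture blood into heparinized tubes on wet ice, centrifuged at 4 °C within 15 min; plasma snap-frozen at −20 °C. IV arm sampled 2 min–24 h, oral arm 5 min–24 h. Plasma analysed by UHPLC-quadrupole-TOF MS.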

[12] = Thermodynamic solubility in PBS at 1 to 100 uM at pH 7.4 by HPLC-UV method; type: physicochemical; conditions: dose 1-100 µM, read-out: Therm_solubility
[13] = Cytotoxicity against African green monkey Vero cells by MTT assay; type: cell-based; conditions: chlorocebus sabaeus
Method in brief: (§4)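 Viability was assessed by MTT after culture with compound at 0.01 nM to 100 μM, run in parallel with plaque reduction assays. Values are the average of at least two testing occasions.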

[14] = Intrinsic clearance in Beagle dog liver microsomes preincubated followed by NADPH addition and measured up to 45 mins by LC-MS/MS analysis; type: ADME, Canis lupus familiaris, Microsome
[15] = Intrinsic clearance in Sprague-Dawley rat liver microsomes preincubated followed by NADPH addition and measured up to 45 mins by LC-MS/MS analysis; type: ADME, Microsome
[16] = Protein binding in rat plasma assessed as unbound fraction at 5 uM by LC-MS/MS analysis based equilibrium dialysis method; type: ADME, cell-free
[17] = Apparent permeability of compound in wild type MDCK at 10 uM incubated for 1 hr by LC-MS/MS assay; type: ADME, Canis lupus familiaris; conditions: dog
[18] = Half life in Beagle dog liver microsomes preincubated followed by NADPH addition and measured up to 45 mins by LC-MS/MS analysis
[19] = Clearance in Sprague-Dawley rat at 1 mg/kg, iv administered […] measured after 0.02 to 24 hrs by tandem liquid chromatography/mass spectrometry; type: ADME, organism-based; conditions: in vivo, time 0.02-24 hrs
[20] = Protein binding in dog plasma assessed as unbound fraction at 5 uM by LC-MS/MS analysis based equilibrium dialysis method; type: ADME, cell-free, Canis lupus familiaris
[21] = Cmax in Sprague-Dawley rat at 5 mg/kg, po administered via gavage measured after 0.02 to 24 hrs by tandem liquid chromatography/mass spectrometry; type: ADME, organism-based; design: route oral, dose 5 mg/kg, time upper 24 hrs, time lower 0.02 hrs; conditions: in vivo
Method in brief: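 Male Sprague–Dawley rats weighing 200–250 g, 3 per route, were used. The i.v. bolus was 1 mg/kg at 1 mg/mL in 40:60 dimethylacetamide/saline. Oral gavage doses were 5 or 10 mg/kg at 5 mg/mL in 1% methyl cellulose with 0.1% Tween 80. Heparinized blood was taken at 0.02–24 h (ten time points). Plasma was analyzed by LC-MS/MS after acetonitrile precipitation.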

[22] = Clearance in CD1 mouse at 1 mg/kg, iv measured after 0.083 to 24 hrs by UHPLC-TOF method; type: ADME, organism-based; conditions: in vivo, time 0.083-24 hrs
[23] = Oral bioavailability in CD1 mouse at 5 mg/kg measured after 0.03 to 24 hrs by UHPLC-TOF method; type: ADME, organism-based; conditions: in vivo, time 0.03-24 hrs; method in brief: as §3
[24] = Drug metabolism in rat liver microsomes assessed as metabolite M1 formation at 10 uM incubated for 60 mins by HPLC method; type: ADME, Microsome; conditions: 1 h; method in brief: as §1
[25] = Half life in CD1 mouse at 1 mg/kg, iv measured after 0.03 to 24 hrs by UHPLC-TOF method; type: ADME, organism-based; conditions: in vivo, time 0.03-24 hrs
[26] = Apparent permeability across apical to basolateral side in MDCK-MDR1 cells at 10 uM measured at 60 mins by LC-MS/MS analysis; type: ADME, cell-based, Canis lupus familiaris; conditions: dog, MDCK-MDR1
[27] = Cytotoxicity against human HepG2 cells by MTT assay; type: cell-based; method in brief: as §4
[28] = Tmax in Sprague-Dawley rat at 10 mg/kg, po measured after 0.02 to 24 hrs by UHPLC-TOF method; type: ADME, organism-based; conditions: Sprague-Dawley, in vivo, time 0.02-24 hrs, read-out: Tmax
[29] = Apparent permeability across basolateral side to apical side in MDCK-MDR1 cells at 10 uM measured at 60 mins by LC-MS/MS analysis; type: ADME, cell-based, Canis lupus familiaris; conditions: dog
Human orthopneumovirus [30] = assay: Antiviral activity against Respiratory syncytial virus A2 infected in human Huh7 cells by Plaque reduction assay; type: functional, organism-based; conditions: A2, Huh-7
Method in brief: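 Huh-7 cells were infected with RSV strain A2 in the presence of compound. Values are the average of at least two testing occasions.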

[31] = Efflux ratio of apparent permeability in MDCK-MDR1 cells at 10 uM measured at 60 mins by LC-MS/MS analysis; type: ADME, cell-based, Canis lupus familiaris; conditions: dog, MDCK-MDR1
[32] = Tmax in CD1 mouse at 5 mg/kg, po measured after 0.083 to 24 hrs by UHPLC-TOF method; type: ADME, organism-based; conditions: in vivo, time 0.083-24 hrs; method in brief: as §3
[33] = Cmax in Sprague-Dawley rat at 10 mg/kg, po measured after 0.02 to 24 hrs by UHPLC-TOF method; type: ADME, organism-based; design: route oral, dose 10 mg/kg, time 0.02-24 hrs; conditions: in vivo
[34] = Half life in Sprague-Dawley rat at 10 mg/kg, po measured after 0.25 to 24 hrs by UHPLC-TOF method; type: ADME, organism-based; conditions: in vivo, time 0.25-24 hrs

intrinsic clearance (CLint) [2] [µL/min] | Vd [5] [L/kg] | Cmax [7] [ng/mL] | bioavailability [9] [%] | Vd [11] [L/kg] | solubility thermodynamic [12] [µM] | intrinsic clearance [14] [µL/min] | Microsomal intrinsic clearance [15] [µL/min] | clearance [19] [mL/min/kg] | Cmax [21] [ng/mL] | clearance [22] [mL/min/kg] | bioavailability [23] [%] | SMILES | also measured
592 | 34 | 6 | 4 | 34 | 155 (≈ 60.2 µg/mL) | < 28 | < 19 | 98 | 6 | 98 | 4 | CC(C)CCn1c(CN2C(=O)C3(CC3)c3ccccc32)nc2cc(CN)ccc21 | half-life [1]: 5 min; Drug metabolism [3]: Metabolite_Detected; fraction unbound at 5 µM [4]: 0.07; half-life [6]: > 1.58 h; EC50 (Human orthopneumovirus [8]): 31 nM; solubility kinetic at 200 µM [10]: 155 µM (≈ 60.2 µg/mL); CC50 [13]: 15300 nM; fraction unbound at 5 µM [16]: 0.1; Papp at 1 h, 10 µM [17]: 12 ×10⁻⁶ cm/s; half-life [18]: > 1.67 h; fraction unbound at 5 µM [20]: 0.1; Drug metabolism [24]: Metabolite_Detected
2.9 | 11 | 110 | 13.8 | 11.3 | 1180 (≈ 526 µg/mL) | 2 | 0.7 | 209 | 44.3 | 76 | 12.9 | NCc1ccc2c(c1)nc(CN1C(=O)C3(CC3)c3cccc(F)c31)n2CCCC(F)(F)F | half-life [25]: 2.4 h; Papp A→B at 1 h, 10 µM [26]: 0.4 ×10⁻⁶ cm/s; CC50 [27]: > 25000 nM; Tmax [28]: 2.1 h; Papp B→A at 1 h, 10 µM [29]: 2.7 ×10⁻⁶ cm/s; EC50 (Human orthopneumovirus [30]): 2.3 nM; efflux ratio at 1 h, 10 µM [31]: 7.5; Tmax [32]: 2 h; Cmax [33]: 44.3 ng/mL; half-life [34]: 0.8 h
